Assay results taken from article PMC3954946 (Journal of medicinal chemistry, 2013).
Values belong to the compound of their own block, whether it stands above or below them.

How the values were obtained:
[1] = system: HCV GT-1a H77 subgenomic replicon; experiment: Stable HCV GT-1a H77 subgenomic replicon assay; type: cell-based, Hepatitis C virus; settings: for Plasma Shift fold: EC50 with 40% human serum vs without, GT-1a and GT-1b
[2] = Pharmacokinetics in rat; type: in vivo, Male Wistar/Han (CRL:WI) rats; settings: male, Wistar/Han (CRL:WI), plasma, po
[3] = Pharmacokinetics in dog; type: in vivo, Male beagle dogs; settings: male, beagle, plasma, po
Method in brief: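 Male beagle dogs with free access to food and water received a single oral dose of test compound by gavage in 2% Klucel LF in water. Blood was collected into EDTA tubes at typically 0.25, 0.5, 1, 2, 4, 6, 8 and 24 h post-dose. Plasma concentrations were measured by LC/MS/MS after protein precipitation with acetonitrile.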

[4] = system: GT-1b Con1 transient replicon with NS5B clinical isolates; experiment: Transient HCV replicon assay, panel of GT-1b NS5B clinical isolates; type: cell-based; settings: Hepatitis C virus, GT1B, read-out: mean EC50, GT 1b panel, geometric mean
[5] = system: HCV genotype 1 (GT-1); settings: triple combination with Peg-IFN/RBV, genotype-1 naive patients; cited from earlier work
[6] = system: HCV GT-1b Con1 subgenomic replicon; experiment: Stable HCV GT-1b Con1 subgenomic replicon assay; type: cell-based, Hepatitis C virus
[7] = system: HCV GT-1b Con1 subgenomic replicon; settings: genotype not given; cited from earlier work

SMILES: COc1c(C(C)(C)C)cc(-n2ccc(=O)[nH]c2=O)c2ccc(-c3ccc(NS(C)(=O)=O)cc3)cc12 [Compound 36, N-[4-[7-tert-Butyl-5-(2,4-dioxopyrimidin-1-yl)-8-methoxy-2-naphthyl]phenyl] methanesulfonamide]
increase in potency against both genotypes with respect to quinoline 35 ([1]; replicon GT-1a and GT-1b): 2- to 3 fold

SMILES: COc1c(C2(C(F)F)CC2)cc(-n2ccc(=O)[nH]c2=O)c2ncc(-c3ccc(NS(C)(=O)=O)cc3)cc12 [Compound 53, N-[4-[6-[1-(Difluoromethyl)cyclopropyl]-8-(2,4-dioxopyrimidin-1-yl)-5-methoxy-3-quinolyl]phenyl]methanesulfonamide]
improvement in potency with respect to compounds 51 and 52 ([1]; replicon GT-1a and GT-1b): 3- to 9 fold

SMILES: COc1ccc(-c2cc(C(C)(C)C)c(OC)c3cc(-c4ccc(NS(C)(=O)=O)cc4)cnc23)c(=O)[nH]1 [Compound 41, N-[4-[6-tert-Butyl-5-methoxy-8-(6-methoxy-2-oxo-1H-pyridin-3-yl)-3-quinolyl]phenyl] methanesulfonamide]
concentration at 8 h [2]: 1220 nM
concentration at 8 h [3]: 1950 nM
improvement in the 40% HS replicon assay ([1]; vs lead compound 7): 6 fold
EC50 [4]: 0.26 nM

SMILES: CC(C)(C)NC(=O)N[C@H](C(=O)N1C[C@H]2[C@@H]([C@H]1C(=O)NC(CC1CCC1)C(=O)C(N)=O)C2(C)C)C(C)(C)C (stereo partly drawn) [Boceprevir]
SVR rates [5]: ≤ 68%

concentration at 8 h [2]: 3500 nM
SMILES: COc1ccc(-c2cc(C(C)(C)C)c(OC)c3cc(N4CC[C@H](CNS(C)(=O)=O)C4)cnc23)c(=O)[nH]1 [Compound 50, N-[[(3S)-1-[6-tert-butyl-5-methoxy-8-(6-methoxy-2-oxo-1H-pyridin-3-yl)-3-quinolyl]pyrrolidin-3-yl]methyl]methanesulfonamide]

SMILES: COc1c(C(C)(C)C)cc(-c2cn(C)c(=O)[nH]c2=O)c2ncc(-c3ccc(NS(C)(=O)=O)cc3)cc12 [Compound 44]
increase in potency against both genotypes with respect to quinoline 35 ([1]; replicon GT-1a and GT-1b): ~ 2 fold

SMILES: COc1c(C(C)(C)C)cc(-c2ccc[nH]c2=O)c2ncc(-c3ccc(NS(C)(=O)=O)cc3)cc12 [Compound 39, N-[4-[6-tert-Butyl-5-methoxy-8-(2-oxo-1H-pyridin-3-yl)-3-quinolyl]phenyl] methanesulfonamide]
Plasma Shift fold [1]: 0.8–3.5 fold

SMILES: CCC[C@H](NC(=O)[C@@H]1[C@H]2CCC[C@H]2CN1C(=O)[C@@H](NC(=O)[C@@H](NC(=O)c1cnccn1)C1CCCCC1)C(C)(C)C)C(=O)C(=O)NC1CC1 [Telaprevir]
SVR rates [5]: up to 75%

SMILES: COc1c(/C=C/c2ccc(NS(C)(=O)=O)cc2)cc(-c2cc(F)c[nH]c2=O)cc1C(C)(C)C [Compound 7, reference compound]
EC50 ([6]; Hepatitis C virus, GT1B, read-out: GT-1b EC50): 3 nM
activity in the HCV subgenomic replicon assay [7]: single digit nM
EC50 ([1]; Hepatitis C virus, GT1A, read-out: GT-1a EC50): 8 nM

SMILES: CC(C)(C)c1cc(-c2cc(F)c[nH]c2=O)c2ncc(-c3ccc(NS(C)(=O)=O)cc3)cc2c1 [Compound 34]
drop in activity ([1]; desmethoxy analog vs 33, replicon GT-1a and GT-1b): 4-to 6 fold

SMILES: COc1c(C(C)(C)C)cc(N2CCCNC2=O)c2ncc(-c3ccc(NS(C)(=O)=O)cc3)cc12 [Compound 43]
decrease in potency against GT-1b ([6]; vs dihydrouracil 42): 6 fold
decrease in potency against GT-1a ([1]; vs dihydrouracil 42): 14 fold

SMILES: COc1c(C(C)(C)C)cc(-n2ccc(=O)[nH]c2=O)c2ncc(-c3ccc(NS(C)(=O)=O)cc3)cc12 [Compound 35, N-[4-[6-tert-Butyl-8-(2,4-dioxopyrimidin-1-yl)-5-methoxy-3-quinolyl]phenyl] methanesulfonamide]
Plasma Shift fold [1]: 1.7–2.2 fold
